In brackets after ≈: the same amount, converted by molar mass.
How the values were obtained:
[1] = Aqueous solubility by lyophilization solubility assay; assay type: physicochemical
Procedure, shortened: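 Amorphous powders from lyophilized material, as TFA salts; aqueous solubility measured by nephelometry.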

Enterococcus faecalis = assay: Antibacterial activity against Enterococcus faecalis C21560 in liquid culture by turbidity method; assay type: functional
Procedure, shortened: (§1)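 MIC is the lowest concentration giving 100% inhibition of bacterial growth in liquid culture, read by turbidity.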

Staphylococcus aureus [2] = assay: Antibacterial activity against Staphylococcus aureus infected in mouse model assessed as reduction of >= 2 log 10 cfu kidney burden; assay type: functional
Procedure, shortened: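 Systemic S. aureus infection mouse model (SATOA). Compounds were given iv; […]. Kidney bacterial burden (cfu) was compared with untreated control. ED99 is the dose giving a reduction of at least 2 log10 cfu in kidney burden.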

Staphylococcus aureus [3] = assay: Antibacterial activity against Staphylococcus aureus MB2865 in liquid culture by turbidity method; assay type: functional; procedure, shortened: as §1
Streptococcus pneumoniae = assay: Antibacterial activity against Streptococcus pneumoniae CL2883 in liquid culture by turbidity method; assay type: functional; procedure, shortened: as §1

Structure (SMILES)	solubility [1] [µg/mL]	MIC (Enterococcus faecalis) [µg/mL]	MIC (Staphylococcus aureus [3]) [µg/mL]	MIC (Streptococcus pneumoniae) [ng/mL]	ED99 (Staphylococcus aureus [2]) [mg/kg]
CO/C(C)=C1/NC(=O)[C@H]([C@@H](C)O)NC(=O)c2csc(n2)-c2cc(O)c(-c3nc(C(=O)N4CCN(CC(=O)N(C)C)CC4)cs3)nc2-c2csc(n2)[C@@H]2COC(=O)c3c4c5c(cccc5n3O)COC(=O)[C@@H](O[C@H]3C[C@](C)(O)[C@H](N(C)C)[C@H](C)O3)[C@@H](OC4)[C@H](NC(=O)c3csc1n3)c1nc(cs1)C(=O)N2.O=C(O)C(F)(F)F	> 10000	–	–	–	–
CO/C(C)=C1/NC(=O)[C@H]([C@@H](C)O)NC(=O)c2csc(n2)-c2cc(O)c(-c3nc(C(=O)N(C)CCN(C)C)cs3)nc2-c2csc(n2)[C@@H]2COC(=O)c3c4c5c(cccc5n3O)COC(=O)[C@@H](O[C@H]3C[C@](C)(O)[C@H](N(C)C)[C@H](C)O3)[C@@H](OC4)[C@H](NC(=O)c3csc1n3)c1nc(cs1)C(=O)N2	–	0.12 (≈ 0.0826 µM)	0.06 (≈ 0.0413 µM)	3.8 (≈ 0.00261 µM)	>0.5
CO/C(C)=C1/NC(=O)[C@H]([C@@H](C)O)NC(=O)c2csc(n2)-c2cc(O)c(-c3nc(C(=O)NCC(=O)N4CCN(C)CC4)cs3)nc2-c2csc(n2)[C@@H]2COC(=O)c3c4c5c(cccc5n3O)COC(=O)[C@@H](O[C@H]3C[C@](C)(O)[C@H](N(C)C)[C@H](C)O3)[C@@H](OC4)[C@H](NC(=O)c3csc1n3)c1nc(cs1)C(=O)N2	–	0.03 (≈ 0.0199 µM)	0.0038 (≈ 0.00252 µM)	0.48 (≈ 0.000318 µM)	0.13
CO/C(C)=C1/NC(=O)[C@H]([C@@H](C)O)NC(=O)c2csc(n2)-c2cc(O)c(-c3nc(C(=O)NCCCN4CCN(C)CC4)cs3)nc2-c2csc(n2)[C@@H]2COC(=O)c3c4c5c(cccc5n3O)COC(=O)[C@@H](O[C@H]3C[C@](C)(O)[C@H](N(C)C)[C@H](C)O3)[C@@H](OC4)[C@H](NC(=O)c3csc1n3)c1nc(cs1)C(=O)N2.O=C(O)C(F)(F)F	> 10000	–	–	–	–
CO/C(C)=C1/NC(=O)[C@H]([C@@H](C)O)NC(=O)c2csc(n2)-c2cc(O)c(-c3nc(C(=O)N4CCN(CC(=O)N(C)C)CC4)cs3)nc2-c2csc(n2)[C@@H]2COC(=O)c3c4c5c(cccc5n3O)COC(=O)[C@@H](O[C@H]3C[C@](C)(O)[C@H](N(C)C)[C@H](C)O3)[C@@H](OC4)[C@H](NC(=O)c3csc1n3)c1nc(cs1)C(=O)N2	–	0.25 (≈ 0.164 µM)	0.12 (≈ 0.0788 µM)	3.8 (≈ 0.0025 µM)	–
CO/C(C)=C1/NC(=O)[C@H]([C@@H](C)O)NC(=O)c2csc(n2)-c2cc(O)c(-c3nc(C(=O)NCCNC(=O)c4cc(O)cc(O)c4)cs3)nc2-c2csc(n2)[C@@H]2COC(=O)c3c4c5c(cccc5n3O)COC(=O)[C@@H](O[C@H]3C[C@](C)(O)[C@H](N(C)C)[C@H](C)O3)[C@@H](OC4)[C@H](NC(=O)c3csc1n3)c1nc(cs1)C(=O)N2	–	> 1	> 1	–	–
CO/C(C)=C1/NC(=O)[C@H]([C@@H](C)O)NC(=O)c2csc(n2)-c2cc(O)c(-c3nc(C(=O)N4CCN(C)CC4)cs3)nc2-c2csc(n2)[C@@H]2COC(=O)c3c4c5c(cccc5n3O)COC(=O)[C@@H](O[C@H]3C[C@](C)(O)[C@H](N(C)C)[C@H](C)O3)[C@@H](OC4)[C@H](NC(=O)c3csc1n3)c1nc(cs1)C(=O)N2.O=C(O)C(F)(F)F	> 10000	–	–	–	–
CO/C(C)=C1/NC(=O)[C@H]([C@@H](C)O)NC(=O)c2csc(n2)-c2cc(O)c(-c3nc(C(=O)NCCNCC(O)CO)cs3)nc2-c2csc(n2)[C@@H]2COC(=O)c3c4c5c(cccc5n3O)COC(=O)[C@@H](O[C@H]3C[C@](C)(O)[C@H](N(C)C)[C@H](C)O3)[C@@H](OC4)[C@H](NC(=O)c3csc1n3)c1nc(cs1)C(=O)N2 (stereo not given in full)	–	2 (≈ 1.35 µM)	0.5 (≈ 0.337 µM)	125 (≈ 0.0841 µM)	–
CO/C(C)=C1/NC(=O)[C@H]([C@@H](C)O)NC(=O)c2csc(n2)-c2cc(O)c(-c3nc(C(=O)NCC(=O)N4CCN(C)CC4)cs3)nc2-c2csc(n2)[C@@H]2COC(=O)c3c4c5c(cccc5n3O)COC(=O)[C@@H](O[C@H]3C[C@](C)(O)[C@H](N(C)C)[C@H](C)O3)[C@@H](OC4)[C@H](NC(=O)c3csc1n3)c1nc(cs1)C(=O)N2.O=C(O)C(F)(F)F	> 10000	–	–	–	–
CO/C(C)=C1/NC(=O)[C@H]([C@@H](C)O)NC(=O)c2csc(n2)-c2cc(O)c(-c3nc(C(=O)NCCNC(=O)CN4CCOCC4)cs3)nc2-c2csc(n2)[C@@H]2COC(=O)c3c4c5c(cccc5n3O)COC(=O)[C@@H](O[C@H]3C[C@](C)(O)[C@H](N(C)C)[C@H](C)O3)[C@@H](OC4)[C@H](NC(=O)c3csc1n3)c1nc(cs1)C(=O)N2.O=C(O)C(F)(F)F	> 10000	–	–	–	–
CO/C(C)=C1/NC(=O)[C@H]([C@@H](C)O)NC(=O)c2csc(n2)-c2cc(O)c(-c3nc(C(=O)NCCCN4CCOCC4)cs3)nc2-c2csc(n2)[C@@H]2COC(=O)c3c4c5c(cccc5n3O)COC(=O)[C@@H](O[C@H]3C[C@](C)(O)[C@H](N(C)C)[C@H](C)O3)[C@@H](OC4)[C@H](NC(=O)c3csc1n3)c1nc(cs1)C(=O)N2.O=C(O)C(F)(F)F	> 10000	–	–	–	–
C=C(NC(=O)c1csc(-c2nc3c(cc2O)-c2nc(cs2)C(=O)N[C@@H]([C@@H](C)O)C(=O)N/C(=C(\C)OC)c2nc(cs2)C(=O)N[C@@H]2c4nc(cs4)C(=O)N[C@@H](COC(=O)c4c5c6c(cccc6n4O)COC(=O)[C@@H](O[C@H]4C[C@](C)(O)[C@H](N(C)C)[C@H](C)O4)[C@H]2OC5)c2nc-3cs2)n1)C(N)=O.O=C(O)C(F)(F)F [NOCATHIACIN I]	340	–	–	–	–
CO/C(C)=C1/NC(=O)[C@H]([C@@H](C)O)NC(=O)c2csc(n2)-c2cc(O)c(-c3nc(C(=O)NCCN)cs3)nc2-c2csc(n2)[C@@H]2COC(=O)c3c4c5c(cccc5n3O)COC(=O)[C@@H](O[C@H]3C[C@](C)(O)[C@H](N(C)C)[C@H](C)O3)[C@@H](OC4)[C@H](NC(=O)c3csc1n3)c1nc(cs1)C(=O)N2	–	2 (≈ 1.42 µM)	0.5 (≈ 0.354 µM)	60 (≈ 0.0425 µM)	–
CO/C(C)=C1/NC(=O)[C@H]([C@@H](C)O)NC(=O)c2csc(n2)-c2cc(O)c(-c3nc(C(=O)NCCNC(N)=O)cs3)nc2-c2csc(n2)[C@@H]2COC(=O)c3c4c5c(cccc5n3O)COC(=O)[C@@H](O[C@H]3C[C@](C)(O)[C@H](N(C)C)[C@H](C)O3)[C@@H](OC4)[C@H](NC(=O)c3csc1n3)c1nc(cs1)C(=O)N2	–	0.5 (≈ 0.344 µM)	0.06 (≈ 0.0412 µM)	7.5 (≈ 0.00516 µM)	–

Further lines, with some results ahead:

solubility [1] [µg/mL]	MIC (Enterococcus faecalis) [µg/mL]	MIC (Staphylococcus aureus [3]) [µg/mL]	MIC (Streptococcus pneumoniae) [ng/mL]	Structure (SMILES)	ED99 (Staphylococcus aureus [2]) [mg/kg]
< 10000	–	–	–	CO/C(C)=C1/NC(=O)[C@H]([C@@H](C)O)NC(=O)c2csc(n2)-c2cc(O)c(-c3nc(C(=O)NCCNC(N)=O)cs3)nc2-c2csc(n2)[C@@H]2COC(=O)c3c4c5c(cccc5n3O)COC(=O)[C@@H](O[C@H]3C[C@](C)(O)[C@H](N(C)C)[C@H](C)O3)[C@@H](OC4)[C@H](NC(=O)c3csc1n3)c1nc(cs1)C(=O)N2.O=C(O)C(F)(F)F	–
> 10000	–	–	–	CO/C(C)=C1/NC(=O)[C@H]([C@@H](C)O)NC(=O)c2csc(n2)-c2cc(O)c(-c3nc(C(=O)NCCNC(=O)CN(C)C)cs3)nc2-c2csc(n2)[C@@H]2COC(=O)c3c4c5c(cccc5n3O)COC(=O)[C@@H](O[C@H]3C[C@](C)(O)[C@H](N(C)C)[C@H](C)O3)[C@@H](OC4)[C@H](NC(=O)c3csc1n3)c1nc(cs1)C(=O)N2.O=C(O)C(F)(F)F	–
> 10000	–	–	–	CO/C(C)=C1/NC(=O)[C@H]([C@@H](C)O)NC(=O)c2csc(n2)-c2cc(O)c(-c3nc(C(=O)NCCCN(C)C)cs3)nc2-c2csc(n2)[C@@H]2COC(=O)c3c4c5c(cccc5n3O)COC(=O)[C@@H](O[C@H]3C[C@](C)(O)[C@H](N(C)C)[C@H](C)O3)[C@@H](OC4)[C@H](NC(=O)c3csc1n3)c1nc(cs1)C(=O)N2.O=C(O)C(F)(F)F	–
> 10000	–	–	–	CO/C(C)=C1/NC(=O)[C@H]([C@@H](C)O)NC(=O)c2csc(n2)-c2cc(O)c(-c3nc(C(=O)NCCN(C)C)cs3)nc2-c2csc(n2)[C@@H]2COC(=O)c3c4c5c(cccc5n3O)COC(=O)[C@@H](O[C@H]3C[C@](C)(O)[C@H](N(C)C)[C@H](C)O3)[C@@H](OC4)[C@H](NC(=O)c3csc1n3)c1nc(cs1)C(=O)N2.O=C(O)C(F)(F)F	–
> 10000	–	–	–	CO/C(C)=C1/NC(=O)[C@H]([C@@H](C)O)NC(=O)c2csc(n2)-c2cc(O)c(-c3nc(C(=O)N(C)CCN(C)C)cs3)nc2-c2csc(n2)[C@@H]2COC(=O)c3c4c5c(cccc5n3O)COC(=O)[C@@H](O[C@H]3C[C@](C)(O)[C@H](N(C)C)[C@H](C)O3)[C@@H](OC4)[C@H](NC(=O)c3csc1n3)c1nc(cs1)C(=O)N2.O=C(O)C(F)(F)F	–
> 10000	–	–	–	CO/C(C)=C1/NC(=O)[C@H]([C@@H](C)O)NC(=O)c2csc(n2)-c2cc(O)c(-c3nc(C(=O)NCCN)cs3)nc2-c2csc(n2)[C@@H]2COC(=O)c3c4c5c(cccc5n3O)COC(=O)[C@@H](O[C@H]3C[C@](C)(O)[C@H](N(C)C)[C@H](C)O3)[C@@H](OC4)[C@H](NC(=O)c3csc1n3)c1nc(cs1)C(=O)N2.O=C(O)C(F)(F)F	–
10000	–	–	–	CO/C(C)=C1/NC(=O)[C@H]([C@@H](C)O)NC(=O)c2csc(n2)-c2cc(O)c(-c3nc(C(=O)NCCNCC(O)CO)cs3)nc2-c2csc(n2)[C@@H]2COC(=O)c3c4c5c(cccc5n3O)COC(=O)[C@@H](O[C@H]3C[C@](C)(O)[C@H](N(C)C)[C@H](C)O3)[C@@H](OC4)[C@H](NC(=O)c3csc1n3)c1nc(cs1)C(=O)N2.O=C(O)C(F)(F)F (stereo not given in full)	–
–	0.12 (≈ 0.0826 µM)	0.06 (≈ 0.0413 µM)	0.95 (≈ 0.000654 µM)	CO/C(C)=C1/NC(=O)[C@H]([C@@H](C)O)NC(=O)c2csc(n2)-c2cc(O)c(-c3nc(C(=O)NCCCN(C)C)cs3)nc2-c2csc(n2)[C@@H]2COC(=O)c3c4c5c(cccc5n3O)COC(=O)[C@@H](O[C@H]3C[C@](C)(O)[C@H](N(C)C)[C@H](C)O3)[C@@H](OC4)[C@H](NC(=O)c3csc1n3)c1nc(cs1)C(=O)N2	>0.5

From ChEMBL document CHEMBL1136943, “Nocathiacin analogs: Synthesis and antibacterial activity of novel water-soluble amides” (Bioorg Med Chem Lett, 2009)
